# Assay results as given in ChEMBL document CHEMBL1142845, “Synthesis, stability, and implications of phosphothioate agonists of sphingosine-1-phosphate receptors” (Bioorg Med Chem Lett, 2005).
# Several values for one entry are separate records, joined by “and”; a condition that tells them apart may be missing. Equal values may be shown once.
# Assay: Effective concentration required for [35S]GTP-gamma-S binding towards Sphingosine 1-phosphate receptor G-protein complex expressed in HEK293T cells
# Assay type: functional, cell-based, Homo sapiens
# Details: hek-293t
# Outline: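 Agonist-stimulated [35S]GTPγS binding was measured on individual S1P receptor–G-protein complexes overexpressed in HEK293T cells. EC50 values were taken from ligand-dependent binding, and efficacy was expressed as a percentage of the S1P maximal effect at each receptor.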
row,SMILES,EC50
1,CCCCCCCCc1ccc(NC(=O)[C@@H](N)[C@@H](C)OP(=O)(O)O)cc1,0.02 µM
2,CCCCCCCCc1ccc(CC[C@@H](N)CO)cc1,0.91 µM and 2.8 µM and 8.7 µM
3,CCCCCCCCc1ccc(NC(=O)[C@@H](N)[C@@H](C)O)cc1,1.7 µM and 0.49 µM
